“And” between values parts separate entries of the source, which are not always exact repeats. Identical values can stand only once. Like-named read-outs stand apart in the source and are kept apart here.
Legend:
[1] = system: chloride conductance of the human red cell membrane; conditions: ref Bennekou and Stampe (1988); cited from earlier work
[2] = system: band 3 protein, DIDS binding site; conditions: cited from earlier work
[3] = system: chloride conductance of the human red cell membrane; assay: Conductance studies of net; assay type: cell-based; conditions: 16 µM DIDS; calculated from Bennekou and Stampe (1988) data
[4] = system: residual chloride transport in DIDS-C human red blood cells; assay: 36Cl- efflux in DIDS-C cells; assay type: cell-based
[5] = biological target: T1, chloride transport in human red blood cells; capnophorin (band 3 or AE1) (Homo sapiens, UniProt P02730); assay: 36Cl- efflux; assay type: cell-based; conditions: 38C
T1 sequence (P02730 1-911): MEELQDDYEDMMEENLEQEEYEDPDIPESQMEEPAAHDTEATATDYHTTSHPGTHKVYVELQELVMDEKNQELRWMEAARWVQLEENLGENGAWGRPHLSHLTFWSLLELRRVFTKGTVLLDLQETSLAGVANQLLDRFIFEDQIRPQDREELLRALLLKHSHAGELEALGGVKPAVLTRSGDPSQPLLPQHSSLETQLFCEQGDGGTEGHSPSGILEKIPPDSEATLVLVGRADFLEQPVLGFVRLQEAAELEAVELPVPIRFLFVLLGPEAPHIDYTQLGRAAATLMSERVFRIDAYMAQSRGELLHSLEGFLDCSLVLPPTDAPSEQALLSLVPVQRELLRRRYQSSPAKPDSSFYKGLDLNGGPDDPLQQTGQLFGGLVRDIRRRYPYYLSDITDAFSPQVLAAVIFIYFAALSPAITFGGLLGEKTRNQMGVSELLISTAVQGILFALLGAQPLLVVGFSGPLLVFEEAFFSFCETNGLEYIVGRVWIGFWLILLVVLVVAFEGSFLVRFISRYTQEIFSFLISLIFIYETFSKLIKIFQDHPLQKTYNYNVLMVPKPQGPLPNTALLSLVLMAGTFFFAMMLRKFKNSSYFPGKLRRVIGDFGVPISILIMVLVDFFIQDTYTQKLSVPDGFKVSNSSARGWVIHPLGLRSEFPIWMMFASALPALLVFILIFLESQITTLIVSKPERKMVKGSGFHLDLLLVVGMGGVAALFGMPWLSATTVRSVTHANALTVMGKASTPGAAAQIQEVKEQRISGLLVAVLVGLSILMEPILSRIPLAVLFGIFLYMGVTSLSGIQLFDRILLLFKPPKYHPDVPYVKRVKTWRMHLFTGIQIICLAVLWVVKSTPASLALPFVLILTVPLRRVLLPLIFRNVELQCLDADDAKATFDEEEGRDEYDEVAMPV
Method in brief: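 Fresh heparinized human blood washed four times in medium A (150 mM KCl, 0.5–2 mM KH2PO4, pH 7.2), buffy coat removed. Covalent labelling: ~50% hematocrit, 50 µM DIDS, 38°C, 45 min, then washes in medium A. Cells loaded with 3.7–18.5 kBq 36Cl per ml suspension and packed. Tracer efflux measured at 38°C, pH 7.2, by Millipore-Swinnex filtration or continuous flow tube. Rate constant taken from extracellular radioactivity over time, corrected for trapped isotope.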

[6] = biological target: human erythrocyte anion transporter; conditions: read-out: Dissociation constant of DNDS binding, ref Frohlich (1982), cited from earlier work

O=S(=O)(O)c1cc(N=C=S)ccc1C=Cc1ccc(N=C=S)cc1S(=O)(=O)O [DIDS, 4,4'-diisothiocyanostilbene-2,2'-disulfonic acid]
Inhibition of conductive flow of chloride [1]: ~ 100%
Half-time for irreversible DIDS binding ([2]; 0C, ref Janas et al., 1989): ~ 3 h
Time constant 1/k of irreversible DIDS binding ([2]; 38C, ref Janas et al., 1989): 2.2 rain
Reduction of conductive component of chloride efflux [3]: 96.4%
Reduction of conductive component of chloride efflux, fold [3]: 28 times
Chloride flux in DIDS-CR cells ([4]; covalent DIDS + 50 µM DIDS in flux medium, 38C, pH 7.2, n = 15): 0.60 [SD -- 0,16] pmol cm-2 s-1
Chloride efflux after DIDS binding procedure performed once ([5]; 50 µM DIDS, 45 min, n = 10): 96.3 [SD-+ 8.1] pmol cm-2 s-1
Chloride efflux after DIDS binding procedure performed twice ([5]; 50 µM DIDS, 45 min, n = 10): 94.1 [SD ~ 11.0] pmol cm-2 s-1
Irreversible inhibition of chloride transport by maximum covalent DIDS binding ([5]; DIDS-C cells vs control cells, pH 7.2): 99.8%
Chloride self-exchange flux in DIDS-C cells ([5]; covalently bound DIDS, pH 7.2, n = 30): 106 pmol cm-2 s-1 and 106 (SD + 17) pmol cm-2 s-1
Half-time for chloride tracer efflux in DIDS-C cells ([5]; found experimentally): 29 s

O=[N+]([O-])c1ccc(C=Cc2ccc([N+](=O)[O-])cc2S(=O)(=O)O)c(S(=O)(=O)O)c1 [DNDS, 4,4'-dinitrostilbene-2,2'-disulfonate]
Kd ([6]; 0C): 84 nM
Kd ([6]; 10C): 86 nM
Kd ([6]; 20C): 90 nM

O=S(=O)(O)c1cc(N=C=S)ccc1CCc1ccc(N=C=S)cc1S(=O)(=O)O [H2DIDS, 4,4'-diisothiocyano-dihydrostilbene-2,2'-disulfonic acid]
Rate of binding to the DIDS binding site relative to DIDS ([2]; 0C, ref Shami, Rothstein, and Knauf, 1978): binds much faster than DIDS

CC(C)[C@@H]1NC(=O)[C@H](C)OC(=O)[C@@H](C(C)C)NC(=O)[C@@H](C(C)C)OC(=O)[C@H](C(C)C)NC(=O)[C@H](C)OC(=O)[C@@H](C(C)C)NC(=O)[C@@H](C(C)C)OC(=O)[C@H](C(C)C)NC(=O)[C@H](C)OC(=O)[C@@H](C(C)C)NC(=O)[C@@H](C(C)C)OC1=O [valinomycin]
Effect on initial 36Cl influx rate ([4]; valinomycin 1 µM, extracellular chloride < 1 mM): no detectable effect

From publication PMC2216779 (The Journal of General Physiology, 1993)
